Measured values taken from article PMC10603355 (Journal for Immunotherapy of Cancer, 2023).

How the values were obtained:
[1] = test system: splenocytes of HHDII/DR1 mice (T-cell IFNγ response); assay: IFNγ ELISpot on splenocytes of peptide-immunized HLA-A2 transgenic; type: in vivo, mouse; conditions: for IFNγ response after immunization with wt peptide: HHDII/DR1 mice, tested against wt or Hcit peptides (figure 2B); for Modification specificity of IFNγ response (Hcit versus wt peptide): HHDII/DR1 and HHDII mice immunized with long Hcit peptide (figure 2A); for Effect of CD4 or CD8 blocking antibody on IFNγ response, ex vivo: HHDII/DR1 mice immunized with long Hcit peptide, 20 µg/mL anti-CD4 or anti-CD8 (figure 1C)
How it was run: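 HHDII/DR1 or HHDII mice get 25 µg peptide s.c. (stock 1 mg/mL in 20% DMSO/PBS) with 5 µg each CpG ODN 1826 and monophosphoryl lipid A in PBS on days 1, 8 and 15. Spleens taken day 21. 5×10^5 splenocytes/well in quadruplicate are restimulated with peptide for 40 h at 37°C, 5% CO2. IFNγ spots are counted automatically and reported as mean spots/million splenocytes per mouse; n=3 per group.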

HLA-A2 on T2 cells = assay: T2 binding assay; type: cell-based, human; conditions: different peptide concentrations; three independent experiments (figure 3C,D)
How it was run: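 T2 cells (2×10^6/mL) are incubated overnight at 37°C with peptide (dilutions prepared at 400, 40 and 4 µg/mL before mixing) and recombinant human β2-microglobulin (prepared at 800 ng/mL). Brefeldin A is added for 1 h before anti-HLA-A2 FITC staining and flow cytometry. Binding is taken as median fluorescence intensity; three independent experiments, two-way ANOVA.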

B16 HHDII melanoma cells = assay: In vivo antitumor study, B16 HHDII tumor in HHDII mice; conditions: aggressive mouse B16 melanoma model, peptide vaccination
How it was run: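 HHDII mice receive 5×10^4 B16 HHDII cells s.c. on day 1, then peptide plus CpG/MPLA adjuvant on days 4, 8 and 11. In depletion arms, anti-CD4 (GK1.5) or anti-CD8 (2.43) is given i.p., 500 µg day 4 and 300 µg days 8 and 11. Tumours are checked twice weekly, with euthanasia near 15 mm diameter; n=5–10 per group.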

In the case of “Aldo 204–219wt: wild type (native) long aldolase A peptide (YVTEKVLAAVYKALSD; UniProt P04075 204-219, looked up, fragment)”, the “IFNγ response after immunization with wt peptide” value [1] is reported as “failed to stimulate detectable IFNγ immune responses”.
With “Cyk8 112–132wt: wild type (native) long cytokeratin 8 peptide (LEQQNKMLETKWSLLQQQKTA; UniProt P05787 112-132, looked up, fragment)” the “IFNγ response after immunization with wt peptide” value [1] was “failed to stimulate detectable IFNγ immune responses”.
“LEQQN-Hcit-MLET- Hcit-WSLLQQQ- Hcit-T [Cyk8 112-132Hcit]” was tested, and the “Modification specificity of IFNγ response (Hcit versus wt peptide)” value [1] was “strong modification specific responses” and the “Effect of CD4 or CD8 blocking antibody on IFNγ response, ex vivo” value [1] was “either anti-CD8 or anti-CD4 antibody significantly reduced the immune response”.
For VLAAVY-Hcit-AL [Aldo 209-217Hcit], the “IFNγ response to short peptide in mice immunized with the long Hcit peptide” value ([1]; HHDII/DR1 mice immunized with Aldo 204-219Hcit or Cyk8 112-132Hcit (figure 2C)) was “strong responses”, the “HLA-A2 binding affinity of Hcit peptide compared with corresponding wt peptide” value (HLA-A2 on T2 cells) was “higher binding affinity” and the survival (B16 HHDII melanoma cells) was “at least 50%”.
“YVTE-Hcit-VLAAVY-Hcit-ALSD [Aldo 204-219Hcit]” was tested, and the “Modification specificity of IFNγ response (Hcit versus wt peptide)” value [1] was “strong modification specific responses” and the “Effect of CD4 or CD8 blocking antibody on IFNγ response, ex vivo” value [1] was “not affected by either of the blocking antibody”.
